Laboratory results reported in PMC6381215 (Pharmacology Research & Perspectives, 2019).
Blank lines part the entries; values can stand above or below the compound they belong to.

Assays:
[1] = biological target: NMDA receptor (ion-channel / PCP site), rat forebrain membranes; assay: enhancement of [3H]MK-[…]) binding; conditions: 5 mM Tris-HCl pH 7.4, 25 °C, 20 h
[2] = tested on: Ca2+ channel (L, verapamil site); assay: radioligand competition; conditions: read-out: IC50 (M) ^a
How it was run: (§1)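 Outsourced radioligand competition binding panel of receptors, transporters and ion channels. Primary screen used a single 10 μmol L−1 concentration of test compound to give % inhibition of control specific binding. […] IC50 and Hill coefficient were obtained by non-linear regression.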

Na+ channel (site 2) = assay: radioligand competition; conditions: read-out: IC50 (M) ^a
How it was run: as §1

Sigma (1 and 2) = assay: radioligand competition; conditions: read-out: IC50 (M) ^a; non-selective sigma 1 and 2
How it was run: as §1

EC50 ([1]; agonist (glutamate) site, no added glycine): 200 ± 10 nM
SMILES: N[C@@H](CCC(=O)O)C(=O)O [L-glutamate]

IC50 [2]: 2.2e-06 M
IC50 (Na+ channel (site 2)): 3.9e-06 M
IC50 (Sigma (1 and 2)): 2.2e-06 M
SMILES: COc1cccc(N(C)C(=N)Nc2cc(SC)ccc2Cl)c1 [GMOM, N‐(2‐chloro‐5‐thiomethylphenyl)‐N′‐(3‐methoxyphenyl)‐N′‐methylguanidine]

EC50 ([1]; co-agonist (glycine) site, no added glutamate): 1050 ± 500 nM
SMILES: NCC(=O)O [glycine]
